According to ChEMBL document CHEMBL4689842, “EUbOPEN Chemogenomics Library wave 1” (2021):
Where “and” joins values, the source holds several entries; their conditions need not be identical. Identical values can stand only once.

Tested on: HEK-293T
Assay: Multiplex assay against HEK293T;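 for Population Tubulin-Different-Phenotype (%): share of the cells with healthy nuclei that show this phenotype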
Format: toxicity, cell-based
Conditions: human
Method in brief: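 With compound added, live cells were imaged on a CQ1 microscope at 37°C and 5% CO2; staining with Hoechst33342, BioTracker Green Microtubule Cytoskeleton Dye, MitoTracker Red and Annexin V Alexa Fluor 680 had been done at seeding. The CellPathfinder machine-learning gating scheme split cells into Hoechst high-intensity objects or normal cells, normal cells into healthy, pyknosed or fragmented nuclei, and pyknosed cells into mitotic or apoptotic. The tubulin, mitochondrial-mass and membrane-permeability phenotypes are per cents of healthy-nucleus cells.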

[1] = 12 h, 1 µM, compound concentration 1 uM, replicate 1
[2] = 12 h, 1 µM, compound concentration 1 uM, replicate 2
[3] = 12 h, 10 µM, compound concentration 10 uM, replicate 1
[4] = 12 h, 10 µM, compound concentration 10 uM, replicate 2
[5] = 24 h, 1 µM, compound concentration 1 uM, replicate 1
[6] = 24 h, 1 µM, compound concentration 1 uM, replicate 2
[7] = 24 h, 10 µM, compound concentration 10 uM, replicate 1
[8] = 24 h, 10 µM, compound concentration 10 uM, replicate 2
[9] = 48 h, 1 µM, compound concentration 1 uM, replicate 1
[10] = 48 h, 1 µM, compound concentration 1 uM, replicate 2
[11] = 48 h, 10 µM, compound concentration 10 uM, replicate 1
[12] = 48 h, 10 µM, compound concentration 10 uM, replicate 2

Structure (SMILES): CC[C@H](C)C(=O)O[C@H]1C[C@@H](C)C=C2C=C[C@H](C)[C@H](CC[C@@H]3C[C@@H](O)CC(=O)O3)[C@H]21 [LOVASTATIN]
- Population Apoptotic (%) [1]: 48%
- Population Fragmented Nuclei (%) [1]: 22%
- Population Healthy Nuclei (%) [1]: 16%
- Population Hoechst High Intensity Objects (%) [1]: 14%
- Population Mitochondria Different-Phenotype (%) [1]: 68%
- Population Mitotic Cells (%) [1]: 51%
- Population Normal (%) [1]: 85%
- Population Pyknosed Nuclei (%) [1]: 60%
- Population Tubulin-Different-Phenotype (%) [1]: 28%
- Total Cell Count [1]: 174
- Population Apoptotic (%) [2]: 7%
- Population Fragmented Nuclei (%) [2]: 4%
- Population Healthy Nuclei (%) [2]: 44%
- Population Hoechst High Intensity Objects (%) [2]: 4%
- Population Membrane Permeable-Phenotype (%) [2]: 4%
- Population Mitochondria Different-Phenotype (%) [2]: 11%
- Population Mitotic Cells (%) [2]: 92%
- Population Normal (%) [2]: 95%
- Population Pyknosed Nuclei (%) [2]: 50%
- Population Tubulin-Different-Phenotype (%) [2]: 9%
- Total Cell Count [2]: 227
- Population Apoptotic (%) [3]: 47%
- Population Fragmented Nuclei (%) [3]: 8%
- Population Healthy Nuclei (%) [3]: 33%
- Population Hoechst High Intensity Objects (%) [3]: 14%
- Population Membrane Permeable-Phenotype (%) [3]: 1%
- Population Mitochondria Different-Phenotype (%) [3]: 89%
- Population Mitotic Cells (%) [3]: 52%
- Population Normal (%) [3]: 85%
- Population Pyknosed Nuclei (%) [3]: 57%
- Population Tubulin-Different-Phenotype (%) [3]: 39%
- Total Cell Count [3]: 341
- Population Apoptotic (%) [4]: 10%
- Population Fragmented Nuclei (%) [4]: 5%
- Population Healthy Nuclei (%) [4]: 45%
- Population Hoechst High Intensity Objects (%) [4]: 3%
- Population Membrane Permeable-Phenotype (%) [4]: 4%
- Population Mitochondria Different-Phenotype (%) [4]: 21%
- Population Mitotic Cells (%) [4]: 89%
- Population Normal (%) [4]: 96%
- Population Pyknosed Nuclei (%) [4]: 49%
- Population Tubulin-Different-Phenotype (%) [4]: 16%
- Total Cell Count [4]: 266
- Population Apoptotic (%) [5]: 50%
- Population Fragmented Nuclei (%) [5]: 30%
- Population Healthy Nuclei (%) [5]: 16%
- Population Hoechst High Intensity Objects (%) [5]: 19%
- Population Membrane Permeable-Phenotype (%) [5]: 4%
- Population Mitochondria Different-Phenotype (%) [5]: 52%
- Population Mitotic Cells (%) [5]: 50%
- Population Normal (%) [5]: 80%
- Population Pyknosed Nuclei (%) [5]: 52%
- Population Tubulin-Different-Phenotype (%) [5]: 32%
- Total Cell Count [5]: 192
- Population Apoptotic (%) [6]: 8%
- Population Fragmented Nuclei (%) [6]: 3%
- Population Healthy Nuclei (%) [6]: 65%
- Population Hoechst High Intensity Objects (%) [6]: 3%
- Population Membrane Permeable-Phenotype (%) [6]: 6%
- Population Mitochondria Different-Phenotype (%) [6]: 13%
- Population Mitotic Cells (%) [6]: 91%
- Population Normal (%) [6]: 96%
- Population Pyknosed Nuclei (%) [6]: 30%
- Population Tubulin-Different-Phenotype (%) [6]: 20%
- Total Cell Count [6]: 287
- Population Apoptotic (%) [7]: 38%
- Population Fragmented Nuclei (%) [7]: 12%
- Population Healthy Nuclei (%) [7]: 37%
- Population Hoechst High Intensity Objects (%) [7]: 17%
- Population Membrane Permeable-Phenotype (%) [7]: 1%
- Population Mitochondria Different-Phenotype (%) [7]: 73%
- Population Mitotic Cells (%) [7]: 61%
- Population Normal (%) [7]: 82%
- Population Pyknosed Nuclei (%) [7]: 50%
- Population Tubulin-Different-Phenotype (%) [7]: 37%
- Total Cell Count [7]: 349
- Population Apoptotic (%) [8]: 14%
- Population Fragmented Nuclei (%) [8]: 4%
- Population Healthy Nuclei (%) [8]: 57%
- Population Hoechst High Intensity Objects (%) [8]: 4%
- Population Membrane Permeable-Phenotype (%) [8]: 6%
- Population Mitochondria Different-Phenotype (%) [8]: 17%
- Population Mitotic Cells (%) [8]: 85%
- Population Normal (%) [8]: 95%
- Population Pyknosed Nuclei (%) [8]: 37%
- Population Tubulin-Different-Phenotype (%) [8]: 20%
- Total Cell Count [8]: 320
- Population Apoptotic (%) [9]: 49%
- Population Fragmented Nuclei (%) [9]: 29%
- Population Healthy Nuclei (%) [9]: 28%
- Population Hoechst High Intensity Objects (%) [9]: 15%
- Population Membrane Permeable-Phenotype (%) [9]: 2%
- Population Mitochondria Different-Phenotype (%) [9]: 42%
- Population Mitotic Cells (%) [9]: 50%
- Population Normal (%) [9]: 84%
- Population Pyknosed Nuclei (%) [9]: 41%
- Population Tubulin-Different-Phenotype (%) [9]: 40%
- Total Cell Count [9]: 205
- Population Apoptotic (%) [10]: 3%
- Population Fragmented Nuclei (%) [10]: 6%
- Population Healthy Nuclei (%) [10]: 81%
- Population Hoechst High Intensity Objects (%) [10]: 3%
- Population Membrane Permeable-Phenotype (%) [10]: 7%
- Population Mitochondria Different-Phenotype (%) [10]: 4%
- Population Mitotic Cells (%) [10]: 96%
- Population Normal (%) [10]: 96%
- Population Pyknosed Nuclei (%) [10]: 11%
- Population Tubulin-Different-Phenotype (%) [10]: 20%
- Total Cell Count [10]: 588
- Population Apoptotic (%) [11]: 42%
- Population Fragmented Nuclei (%) [11]: 17%
- Population Healthy Nuclei (%) [11]: 37%
- Population Hoechst High Intensity Objects (%) [11]: 19%
- Population Membrane Permeable-Phenotype (%) [11]: 2%
- Population Mitochondria Different-Phenotype (%) [11]: 46%
- Population Mitotic Cells (%) [11]: 57%
- Population Normal (%) [11]: 80%
- Population Pyknosed Nuclei (%) [11]: 45%
- Population Tubulin-Different-Phenotype (%) [11]: 39%
- Total Cell Count [11]: 384
- Population Apoptotic (%) [12]: 8%
- Population Fragmented Nuclei (%) [12]: 5%
- Population Healthy Nuclei (%) [12]: 72%
- Population Hoechst High Intensity Objects (%) [12]: 4%
- Population Membrane Permeable-Phenotype (%) [12]: 6%
- Population Mitochondria Different-Phenotype (%) [12]: 5%
- Population Mitotic Cells (%) [12]: 91%
- Population Normal (%) [12]: 95%
- Population Pyknosed Nuclei (%) [12]: 21%
- Population Tubulin-Different-Phenotype (%) [12]: 24%
- Total Cell Count [12]: 484

Structure (SMILES): C[C@@]1(C(=O)Nc2ccc(F)nc2)CCCN1c1nc(Nc2cc(C3CC3)n[nH]2)c2cccn2n1 [BMS-754807]
- Population Apoptotic (%) [1]: 24%
- Population Fragmented Nuclei (%) [1]: 19%
- Population Healthy Nuclei (%) [1]: 38%
- Population Hoechst High Intensity Objects (%) [1]: 25%
- Population Membrane Permeable-Phenotype (%) [1]: 7%
- Population Mitochondria Different-Phenotype (%) [1]: 32%
- Population Mitotic Cells (%) [1]: 75%
- Population Normal (%) [1]: 74%
- Population Pyknosed Nuclei (%) [1]: 42%
- Population Tubulin-Different-Phenotype (%) [1]: 68%
- Total Cell Count [1]: 622
- Population Apoptotic (%) [2]: 20%
- Population Fragmented Nuclei (%) [2]: 3%
- Population Healthy Nuclei (%) [2]: 72%
- Population Hoechst High Intensity Objects (%) [2]: 12%
- Population Mitochondria Different-Phenotype (%) [2]: 57%
- Population Mitotic Cells (%) [2]: 80%
- Population Normal (%) [2]: 87%
- Population Pyknosed Nuclei (%) [2]: 23%
- Population Tubulin-Different-Phenotype (%) [2]: 92%
- Total Cell Count [2]: 768
- Population Fragmented Nuclei (%) [3]: 13% and 14%
- Population Hoechst High Intensity Objects (%) [3]: 17% and 19%
- Population Membrane Permeable-Phenotype (%) [3]: 9% and 4%
- Population Normal (%) [3]: 82% and 80%
- Population Pyknosed Nuclei (%) [3]: 71% and 26%
- Total Cell Count [3]: 259 and 598
- Population Fragmented Nuclei (%) [4]: 7% and 3%
- Population Hoechst High Intensity Objects (%) [4]: 9% and 6%
- Population Membrane Permeable-Phenotype (%) [4]: 10% and 3%
- Population Mitotic Cells (%) [4]: 51%
- Population Normal (%) [4]: 90% and 93%
- Population Tubulin-Different-Phenotype (%) [4]: 94% and 44%
- Population Apoptotic (%) [5]: 25%
- Population Fragmented Nuclei (%) [5]: 18%
- Population Healthy Nuclei (%) [5]: 56%
- Population Hoechst High Intensity Objects (%) [5]: 20%
- Population Membrane Permeable-Phenotype (%) [5]: 8%
- Population Mitochondria Different-Phenotype (%) [5]: 32%
- Population Mitotic Cells (%) [5]: 74%
- Population Normal (%) [5]: 79%
- Population Pyknosed Nuclei (%) [5]: 25%
- Population Tubulin-Different-Phenotype (%) [5]: 79%
- Total Cell Count [5]: 652
- Population Apoptotic (%) [6]: 17%
- Population Fragmented Nuclei (%) [6]: 3%
- Population Healthy Nuclei (%) [6]: 82%
- Population Hoechst High Intensity Objects (%) [6]: 9%
- Population Membrane Permeable-Phenotype (%) [6]: 10%
- Population Mitochondria Different-Phenotype (%) [6]: 44%
- Population Mitotic Cells (%) [6]: 82%
- Population Normal (%) [6]: 90%
- Population Pyknosed Nuclei (%) [6]: 13%
- Population Tubulin-Different-Phenotype (%) [6]: 95%
- Total Cell Count [6]: 865
- Population Apoptotic (%) [7]: 70% and 26%
- Population Fragmented Nuclei (%) [7]: 17% and 14%
- Population Hoechst High Intensity Objects (%) [7]: 14% and 19%
- Population Membrane Permeable-Phenotype (%) [7]: 2% and 5%
- Population Mitotic Cells (%) [7]: 29% and 73%
- Population Normal (%) [7]: 85% and 80%
- Population Tubulin-Different-Phenotype (%) [7]: 94% and 44%
- Total Cell Count [7]: 284 and 562
- Population Fragmented Nuclei (%) [8]: 6% and 8%
- Population Hoechst High Intensity Objects (%) [8]: 10% and 8%
- Population Membrane Permeable-Phenotype (%) [8]: 10% and 4%
- Population Mitotic Cells (%) [8]: 30% and 81%
- Population Normal (%) [8]: 89% and 91%
- Population Tubulin-Different-Phenotype (%) [8]: 95% and 56%
- Population Apoptotic (%) [11]: 65%
- Population Fragmented Nuclei (%) [11]: 17%
- Population Healthy Nuclei (%) [11]: 7%
- Population Hoechst High Intensity Objects (%) [11]: 15%
- Population Membrane Permeable-Phenotype (%) [11]: 15%
- Population Mitochondria Different-Phenotype (%) [11]: 94%
- Population Mitotic Cells (%) [11]: 34%
- Population Normal (%) [11]: 84%
- Population Pyknosed Nuclei (%) [11]: 74%
- Population Tubulin-Different-Phenotype (%) [11]: 94%
- Total Cell Count [11]: 290
- Population Apoptotic (%) [12]: 78%
- Population Fragmented Nuclei (%) [12]: 4%
- Population Healthy Nuclei (%) [12]: 57%
- Population Hoechst High Intensity Objects (%) [12]: 7%
- Population Membrane Permeable-Phenotype (%) [12]: 3%
- Population Mitochondria Different-Phenotype (%) [12]: 85%
- Population Mitotic Cells (%) [12]: 21%
- Population Normal (%) [12]: 92%
- Population Pyknosed Nuclei (%) [12]: 37%
- Population Tubulin-Different-Phenotype (%) [12]: 96%
- Total Cell Count [12]: 199
